Here are results for 167 variants from the RNAGym collection of RNA variant scans (doi:10.1126/science.aae0568).

B1: tRNA (parent)
chain: GUUCCGUUGGCGUAAUGGUAACGCGUCUCCCUCCUAAGGAGAAGACUGCGGGUUCGAGUCCCGUACGGAACG

This sample holds only a part of the variants without activity. Some results are limits rather than exact numbers.

In this data set the parent is B1. Kind of data set: yeast fitness relative to wild type (ratio to wild type); higher = fitter; tRNA-Arg(CCU), competitive growth, 37 C, YPD. The method, boiled down:
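Amplicons of the tRNA-Arg(CCU) gene were sequenced, 100-nucleotide paired-end, from the start population and from each end population of a pooled yeast competition. The competition, in six parallel replicates, lasted 24 hours in YPD at 37°C. Fitness relative to wild type was calculated from changes in genotype frequencies. Genotypes had to have ≥ 100 starting reads, and estimates < 0.5 were set to 0.5.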
Turning to U19G C22G C34U G68C, the yeast fitness was at most 0.5. Under U19G A20U stands 0.955. Next, A20C C27U C66U G67C: at most 0.5; A20C A36U G39C G48A: at most 0.5; U19C A36G: 1.01. Next, U19C C34U A43U G52C: at most 0.5; U19C G50A: 0.833; A20C C24U G68C: 0.542.

As for U19C G25C G51C C60U A69U, the yeast fitness was at most 0.5. Next, U19A C46U G48A U53C: 0.784; A20C A42G: 0.842.

For the variant U19A C49A U54G U59A G63C A69G, the yeast fitness is at most 0.5.

In the case of A20C C22U C61G, the yeast fitness is at most 0.5. Under U19G U47C U64G stands 0.536. Next, U19C A42G C46A C55G: at most 0.5; U19C C61G: 0.691.

Take U19C C27G C46U: the yeast fitness was found to be 0.673. Under U19C G23A C29G stands at most 0.5; under U19A C46U G67A, 0.957. Under U19G A37G A65U A69U stands at most 0.5; under U19A U47A G52C, at most 0.5; under U19C C31G U53G U54A A57U, 0.653. Under U19G A42U stands 0.991; under U19C G48C C66U, 0.712. As for U19C A69C, the yeast fitness came out at 0.991.

In the case of U19C A69G, the yeast fitness is 0.788. Next, U19G G39A A40G: 0.56; A20C A21C C27U C46A: 0.6; U19C G25A: 0.969. Consider U19C C29A G39C A57G C61U C66U, for which the yeast fitness was at most 0.5. Next, U19C C66U: 0.855; U19G C22U A70U: 0.746; U19A U64A: 0.807. Next, A20C C24U C49U: 0.602; U19C C33G C34U U54A C66U: 0.524. Next, U19C C27G C30U: 0.55; U19C A65G: 1. As for U19C C31G U35A C61A A69C, the yeast fitness is 0.504. Next, A20C A21G A57G: 0.744; U19A U54A: 0.706. Next, U19A G48A G68C: 0.626. Next, A20C C24G C27A G44A U59G A65C: at most 0.5; A20C C24G C27U C31G U54C A65C: at most 0.5; U19G C55G A69U: 0.54. In the case of U19A G56A, the yeast fitness is 1.

With U19C C49G, the yeast fitness is 1.14.

As to U19C A57C, the yeast fitness was 0.594. Next, U19C A57G: 0.945; U19C C22G C34G A70U: at most 0.5; A20C C27U C34G C61U C62G: 0.616. Under U19C G48A C62A stands 0.91; under A20C A37C A43G C55U, at most 0.5.

Take A20C C24U C27G C49A U53C C62G: the yeast fitness was at most 0.5. For the variant U19G C34A G50A, the yeast fitness is at most 0.5. Next, A20C A45U C55U: at most 0.5; A20C C27U A36G: 0.62; U19G A43U C66A: 0.6. Under U19A U28A C31G A43G A45G stands at most 0.5; under U19C C46G A65G, 0.716. Next, U19C C24G A37U U54G U64A: at most 0.5; A20C A37G C49G U53A C60U A69C: 0.57; U19C C60A: 0.547. For the variant U19C U35C C49U C61G, the yeast fitness is at most 0.5. Under A20C A45C stands 0.843; under U19C C24U C27G G38C A57U C60A C62G, at most 0.5. In the case of A20C A21U C30U C31A G63A, the yeast fitness stood at 0.628. Turning to A20C A43C C49A U54A G58A C60A, the yeast fitness is at most 0.5. Under U19C C27A C30G A45C stands at most 0.5; under U19C A21G U26G C49U, 0.745.

As for U19C G50A C55A C66A, the yeast fitness stood at 0.516. Under U19A C61U stands 0.983. For U19A C61A, the yeast fitness worked out at 0.673. Next, A20C A37C: 0.762; A20C C29U U32A: at most 0.5. On to A20C A21G G50C A65C, for which the yeast fitness was at most 0.5. Next, U19A G23C C30G U47A: 0.594. Next, U19A C49G G56U: 0.558; U19C C24A U47C: at most 0.5; A20C C24A C27A A36C: at most 0.5.

With U19C U26C C27A C30G U54A G56A, the yeast fitness was at most 0.5. Next, U19G A20U C27G A36G: at most 0.5; U19C A37U C62A U64C: 0.725. Next, U19G C22U G52A: at most 0.5; U19C A20C A70U: 0.65. With U19G U47C C66U, the yeast fitness is 0.786.

As for A20C A57C C60A, the yeast fitness is at most 0.5. Under U19G U64C stands 0.841; under U19G G58C G67C, 0.61. Next, U19C C22A G23A C34U A57C C66U A69C: at most 0.5; U19C A42U C46U C55G G63C: at most 0.5. U19A C31G G44C: the yeast fitness was at most 0.5. In the case of U19A G39C, the yeast fitness is 0.742. With U19A G39A, the yeast fitness is 0.846.

As to U19C A20U, the yeast fitness is 0.941. Next, U19C G38C G44C C46A: 0.872; U19A U28C A69C: 0.674; U19C C49G G67U: 0.599. Next, U19C A21G U26G G48C: 0.624; U19G G38C A57U: 0.552.

A20C C29U C49G A70U: the yeast fitness is at most 0.5.

Turning to U19C A40C G41C, the yeast fitness was found to be 0.594.

As to U19C U26G A57G, the yeast fitness was at most 0.5. Next, U19C G50A C55A: at most 0.5; U19C A40G G48A: 0.718. Under U19C A20C C31G A70C stands at most 0.5; under A20C C30A A65C, 0.583. For U19C C33G A57G C61G, the yeast fitness was at most 0.5. Next, U19C C33A A36C C55U: at most 0.5; U19A C34G A57U: at most 0.5; U19G C24G: 0.553. Under U19C U28A G38C G44C C46A stands 0.572; under A20C A43C G68U, at most 0.5. Under A20C C29U C49G stands 0.612. On to U19G C61G, for which the yeast fitness amounted to 0.575. Next, U19C G58C C61U C66U: 0.529; U19G A65U: 0.99; A20C C29G G51A: 0.646.

With U19G U28G, the yeast fitness amounted to 0.551. As for U19C C31U C33G G41A C49G U54C G63A, the yeast fitness is at most 0.5.

For the variant U19C A20C C24A G56A, the yeast fitness was at most 0.5. Under A20C C24U C31G A37U C60G stands at most 0.5; under U19C U28C C49A, 0.584; under U19C C24U C30A, 0.631.

On to U19C G50A G56A, for which the yeast fitness was determined as 0.749. Under U19C C33G A57G C61G A69G stands 0.65. As for A20C A43C A69U A70C, the yeast fitness was determined as 0.725. Under U19C U35G A43G stands 0.598; under U19G A43U G51U A65G G68A, at most 0.5; under A20C C24G C33G A42U A57C G67C, 0.645. Next, U19C A20U C55A: at most 0.5. Under U19G U32G G51C A57U stands at most 0.5; under U19C A70C, 1.03; under U19C A70U, 0.953. For U19C C27A C46A A70C, the yeast fitness is at most 0.5. Under U19C C46U A69C stands 0.724; under U19A C46U C49G, 1.07; under U19G C34A, 0.87. Consider A20C A36G G48A C49U, for which the yeast fitness is at most 0.5. A20C A42C A45C G48A: the yeast fitness stood at 0.565. Under U19C G51C stands 0.519; under U19A G39A G44A, 0.873. Next, U19C A36U C62G: 0.529; U19G A37G A65U: 0.61. Under U19A C49U stands 1.03. Regarding U19A C49A, the yeast fitness was 0.642. As to U19C C24U, the yeast fitness was determined as 0.969.

Take U19C C27U C33U A40C C55A A65G: the yeast fitness is at most 0.5. Under U19C A37G G58C C61U U64C stands at most 0.5.

On to U19A C30U G38C, for which the yeast fitness was determined as 0.694. Under U19C G25A G44C U47A stands at most 0.5; under U19C U53C C61A G68A, at most 0.5; under A20C C27A G52A, at most 0.5. Next, U19G C22G C34U C49U: at most 0.5. With U19G G41A G48C C49U A57C A70U, the yeast fitness is at most 0.5. Under U19A U32C C49A stands at most 0.5. Under U19C A20U C29U G41C stands at most 0.5; under U19C A42U C46U C55G, at most 0.5. Next, A20C A69U: 1.04; U19C U47A A57C: at most 0.5. U19C C31U C33G G41A C49G U54C U59C G63A: the yeast fitness was at most 0.5. As for U19A G48A A65U, the yeast fitness amounted to 0.71. Under U19A G38C G56C stands at most 0.5. Under A20C A70G stands 0.925; under U19A C34G A43C, 0.534. For the variant U19G G41C C66U, the yeast fitness was at most 0.5. Next, U19G G38A G50A: at most 0.5; U19C G23A G38A: 0.634.
